These results are taken from ChEMBL document CHEMBL1156966, “A new cytotoxic tambjamine alkaloid from the Azorean nudibranch Tambja ceutae” (Bioorg Med Chem Lett, 2010).

The subject of one assay is 3T3-L1. Kind of assay: Cytotoxicity against mouse 3T3L1 cells after 48 hrs by MTT assay. The format is cell-based. To be noted: 3T3-L1, 48 h. The method, boiled down: (§1)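 Cells exposed 48 h to a range of concentrations, then counted. Viability and proliferation read by MTT, which measures mitochondrial dehydrogenase activity.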
On the technique in general: Tetrazolium assays rely on reduction of a dye to a coloured formazan, in cell work by metabolically active cells.

The next assay concerns H9c2. Kind of assay: Cytotoxicity against rat H9c2 cells after 48 hrs by MTT assay. The format is cell-based. To be noted: H9c2, 48 h. The method, boiled down: as §1
Another assay relates to HeLa. Kind of assay: Cytotoxicity against human HeLa cells after 48 hrs by MTT assay. The format is functional, cell-based. The method, boiled down:
as §1

For a further assay, the system named is Caco-2. The assay is described as follows: Cytotoxicity against human Caco-2 cells after 48 hrs by MTT assay. The format is functional, cell-based. To be noted: Caco-2, 48 h. The method, boiled down:
as §1

In a further assay the test system is C6. The assay is described as follows: Cytotoxicity against rat C6 cells after 48 hrs by MTT assay. Format: functional, cell-based. To be noted: C6, 48 h. The method in brief: as §1

Broadly, the IC50 is the concentration that gives 50% inhibition. Low values mean greater potency, high ones weaker potency. In the case of `COC1=CC(c2ccc[nH]2)=N/C1=C/c1[nH]c(-c2ccc[nH]2)cc1OC`, the IC50 turned out to be 24 µM with 3T3-L1; 107 µM in the assay on H9c2; 70 µM in the assay with HeLa; 91 µM in the assay on Caco-2; 7 µM in the assay with C6.
In the same order, the values of `COC1=CC(c2ccc[nH]2)=N/C1=C\NCCC(C)C` [TAMBJAMINE K] are 19 µM, 2.7 µM, 14.6 µM, 0.0035 µM and 14 µM.
